Laboratory results: ChEMBL document CHEMBL3779815, “Synthesis of newer 1,2,3-triazole linked chalcone and flavone hybrid compounds and evaluation of their antimicrobial and cytotoxic activities” (Eur J Med Chem, 2016)
Converted amounts (≈) assume the structure as drawn.

Tests used:
Candida albicans [1] = assay: Antifungal activity against Candida albicans clinical isolate after 18 to 24 hrs by micro-dilution method; type: functional
In short: (§1)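 Microdilution MIC run as the antibacterial protocol but on Sabouraud dextrose […] pH 7.3±0.2; compounds 100 to 0.78 μg/mL in twofold steps; saline-prepared inocula 1-2 × 10⁷ cfu/mL, 0.01 mL added; 37 °C aerobic, 18-24 h; MIC read as lowest concentration without visible growth or turbidity; fluconazole reference.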

Cryptococcus neoformans = assay: Antifungal activity against Cryptococcus neoformans clinical isolate after 18 to 24 hrs by micro-dilution method; type: functional; in short: as §1
Aspergillus niger = assay: Antifungal activity against Aspergillus niger clinical isolate after 18 to 24 hrs by micro-dilution method; type: functional; in short: as §1
Candida albicans [2] = assay: Antifungal activity against Candida albicans ATCC 90028 after 18 to 24 hrs by micro-dilution method; type: functional; in short: as §1
Candida parapsilosis = assay: Antifungal activity against Candida parapsilosis ATCC 22019 after 18 to 24 hrs by micro-dilution method; type: functional; settings: Lodderomyces parapsilosis; in short: as §1
Plasmodium falciparum = assay: Antimalarial activity against erythrocytic stage of chloroquine sensitive Plasmodium falciparum 3D7 assessed as inhibition of parasitemia after 48 hrs by Giemsa staining based microscopic analysis; type: functional, organism-based; settings: 3D7, 48 h
In short: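 Asynchronous culture on human O⁺ erythrocytes, 1-1.5% parasitemia, 4% hematocrit, RPMI-1640 with HEPES, NaHCO₃, glutamine, gentamycin, Albumax II; drug 0.10-100 μg/mL, 48 h, 37 °C, medium changed at 24 h; triplicate wells; Giemsa thin smears, about 4,000 erythrocytes counted at 1,000X; % parasitemia inhibition versus control gives IC50.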

Candida tropicalis = assay: Antifungal activity against Candida tropicalis ATCC 750 after 18 to 24 hrs by micro-dilution method; type: functional; in short: as §1
Shigella boydii = assay: Antibacterial activity against Shigella boydii clinical isolate after 18 to 24 hrs by micro-dilution method; type: functional
Enterococcus faecalis = assay: Antibacterial activity against Enterococcus faecalis ATCC 29212 after 18 to 24 hrs by micro-dilution assay; type: functional
Staphylococcus aureus = assay: Antibacterial activity against Staphylococcus aureus […] after 18 to 24 hrs by micro-dilution method; type: functional
Escherichia coli = assay: Antibacterial activity against Escherichia coli ATCC 35218 after 18 to 24 hrs by micro-dilution method; type: functional
Arthrodermataceae = assay: Antifungal activity against Dermatophyte clinical isolate after 18 to 24 hrs by micro-dilution method; type: functional; in short: as §1
Klebsiella pneumoniae = assay: Antibacterial activity against Klebsiella pneumoniae ATCC 27736 after 18 to 24 hrs by micro-dilution method; type: functional
Aspergillus fumigatus = assay: Antifungal activity against Aspergillus fumigatus clinical isolate after 18 to 24 hrs by micro-dilution method; type: functional; in short: as §1
Pseudomonas aeruginosa = assay: Antibacterial activity against Pseudomonas aeruginosa […] after 18 to 24 hrs by micro-dilution method; type: functional
[3] = Cytotoxicity against human HuH7 cells after 72 hrs by MTT assay; type: cell-based, Huh-7
In short: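 Huh-7 cells, 4 × 10³/well in DMEM with 10% FBS and penicillin-streptomycin-glutamine; eight 2-fold dilutions 100-0.78 μg/mL, 72 h; MTT added 2-4 h, then isopropanol/Triton X-100/HCl solubilization 2 h dark, RT; absorbance 570 nm; CC50 as mean of at least two experiments in duplicate.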

Row | Structure (SMILES) | MIC (Candida albicans [1]) [µg/mL] | MIC (Cryptococcus neoformans) [µg/mL] | MIC (Aspergillus niger) [µg/mL] | MIC (Candida albicans [2]) [µg/mL] | MIC (Candida parapsilosis) [µg/mL] | IC50 (Plasmodium falciparum) [µg/mL] | MIC (Candida tropicalis) [µg/mL] | MIC (Shigella boydii) [µg/mL] | MIC (Enterococcus faecalis) [µg/mL] | MIC (Staphylococcus aureus) [µg/mL] | MIC (Escherichia coli) [µg/mL] | MIC (Arthrodermataceae) [µg/mL] | MIC (Klebsiella pneumoniae) [µg/mL] | MIC (Aspergillus fumigatus) [µg/mL] | MIC (Pseudomonas aeruginosa) [µg/mL] | CC50 at 72 h [3] [µg/mL]
1 | COc1cc(O)c(C(=O)/C=C/c2ccc(OC)c(OCc3cn(-c4ccc(F)cc4Cl)nn3)c2)c(OC)c1 | > 100 | > 100 | > 100 | > 100 | > 100 | 4.92 (≈ 9.11 µM) | > 100 | > 100 | > 100 | 100 (≈ 185 µM) | > 100 | > 100 | > 100 | > 100 | > 100 | > 100
2 | COc1cc(O)c(C(=O)/C=C/c2ccc(OCc3cn(-c4ccc(Cl)cc4)nn3)c(OC)c2)c(OC)c1 | 6.25 (≈ 12 µM) | 12.5 (≈ 23.9 µM) | 25 (≈ 47.9 µM) | 12.5 (≈ 23.9 µM) | 12.5 (≈ 23.9 µM) | 5.08 (≈ 9.73 µM) | 6.25 (≈ 12 µM) | > 100 | > 100 | > 100 | > 100 | 12.5 (≈ 23.9 µM) | > 100 | 25 (≈ 47.9 µM) | > 100 | > 100
3 | COc1cc(O)c(C(=O)/C=C/c2ccc(OCc3cn(-c4ccc(F)cc4Cl)nn3)c(OC)c2)c(OC)c1 | > 100 | > 100 | 100 (≈ 185 µM) | 50 (≈ 92.6 µM) | > 100 | 6.27 (≈ 11.6 µM) | 100 (≈ 185 µM) | 12.5 (≈ 23.2 µM) | 6.25 (≈ 11.6 µM) | 6.25 (≈ 11.6 µM) | 12.5 (≈ 23.2 µM) | 25 (≈ 46.3 µM) | 25 (≈ 46.3 µM) | > 100 | 12.5 (≈ 23.2 µM) | > 100
4 | COc1cc(O)c(C(=O)/C=C/c2ccc(OC)c(OCc3cn(-c4ccc(Cl)cc4)nn3)c2)c(OC)c1 | 12.5 (≈ 23.9 µM) | 12.5 (≈ 23.9 µM) | 25 (≈ 47.9 µM) | 12.5 (≈ 23.9 µM) | 12.5 (≈ 23.9 µM) | 11 (≈ 21.1 µM) | 6.25 (≈ 12 µM) | > 100 | 100 (≈ 192 µM) | > 100 | 100 (≈ 192 µM) | 12.5 (≈ 23.9 µM) | > 100 | 25 (≈ 47.9 µM) | > 100 | > 100
5 | COc1cc(O)c(C(=O)/C=C/c2ccc(OCc3cn(-c4ccc(F)cc4F)nn3)c(OC)c2)c(OC)c1 | 50 (≈ 95.5 µM) | 50 (≈ 95.5 µM) | > 100 | > 100 | 25 (≈ 47.8 µM) | 3.58 (≈ 6.84 µM) | > 100 | 6.25 (≈ 11.9 µM) | 12.5 (≈ 23.9 µM) | 12.5 (≈ 23.9 µM) | 6.25 (≈ 11.9 µM) | > 100 | 12.5 (≈ 23.9 µM) | > 100 | 12.5 (≈ 23.9 µM) | > 100
6 | COc1cc(O)c(C(=O)/C=C/c2ccc(OC)c(OCc3cn(-c4ccccc4Cl)nn3)c2)c(OC)c1 | 12.5 (≈ 23.9 µM) | 12.5 (≈ 23.9 µM) | 12.5 (≈ 23.9 µM) | 6.25 (≈ 12 µM) | 12.5 (≈ 23.9 µM) | 8.03 (≈ 15.4 µM) | 6.25 (≈ 12 µM) | 12.5 (≈ 23.9 µM) | 25 (≈ 47.9 µM) | 25 (≈ 47.9 µM) | 50 (≈ 95.8 µM) | 12.5 (≈ 23.9 µM) | > 100 | 12.5 (≈ 23.9 µM) | 100 (≈ 192 µM) | > 100
7 | COc1cc(O)c(C(=O)/C=C/c2ccc(OCc3cn(-c4ccc(F)cc4Cl)nn3)c(OCc3cn(-c4ccc(F)cc4Cl)nn3)c2)c(OC)c1 | > 100 | > 100 | > 100 | > 100 | > 100 | 8.55 (≈ 11.6 µM) | > 100 | > 100 | > 100 | > 100 | > 100 | > 100 | > 100 | > 100 | 100 (≈ 136 µM) | > 100
8 | COc1cc(O)c(C(=O)/C=C/c2ccc(OC)c(OCc3cn(-c4ccc(F)cc4F)nn3)c2)c(OC)c1 | > 100 | > 100 | 50 (≈ 95.5 µM) | > 100 | > 100 | 9.54 (≈ 18.2 µM) | > 100 | 12.5 (≈ 23.9 µM) | 25 (≈ 47.8 µM) | 100 (≈ 191 µM) | 50 (≈ 95.5 µM) | > 100 | > 100 | 50 (≈ 95.5 µM) | > 100 | > 100
9 | COc1cc(O)c(C(=O)/C=C/c2ccc(OCc3cn(-c4ccccc4Cl)nn3)c(OC)c2)c(OC)c1 | > 100 | > 100 | > 100 | > 100 | > 100 | 6.78 (≈ 13 µM) | > 100 | 6.25 (≈ 12 µM) | 6.25 (≈ 12 µM) | 12.5 (≈ 23.9 µM) | 6.25 (≈ 12 µM) | > 100 | 25 (≈ 47.9 µM) | > 100 | 12.5 (≈ 23.9 µM) | > 100
10 | COc1cc(O)c(C(=O)/C=C/c2ccc(OC)c(OCc3cn(-c4ccc(F)c(Cl)c4)nn3)c2)c(OC)c1 | > 100 | 100 (≈ 185 µM) | > 100 | > 100 | > 100 | 7.52 (≈ 13.9 µM) | 100 (≈ 185 µM) | > 100 | 100 (≈ 185 µM) | > 100 | 100 (≈ 185 µM) | > 100 | > 100 | > 100 | > 100 | > 100
11 | COc1cc(O)c(C(=O)/C=C/c2ccc(OCc3cn(-c4ccc(F)c(Cl)c4)nn3)c(OC)c2)c(OC)c1 | > 100 | > 100 | 100 (≈ 185 µM) | > 100 | > 100 | 2.74 (≈ 5.07 µM) | > 100 | 25 (≈ 46.3 µM) | 50 (≈ 92.6 µM) | > 100 | 50 (≈ 92.6 µM) | > 100 | > 100 | > 100 | 100 (≈ 185 µM) | > 100
12 | C[C@@H]1CC[C@H]2[C@@H](C)C(=O)O[C@@H]3O[C@@]4(C)CC[C@@H]1[C@]32OO4 [ARTEMISININ] |  |  |  |  |  | 0.00112 (≈ 0.00396 µM) |  |  |  |  |  |  |  |  |  | > 100
13 | OC(Cn1cncn1)(Cn1cncn1)c1ccc(F)cc1F [FLUCONAZOLE] | 0.5 (≈ 1.63 µM) | 2 (≈ 6.53 µM) | 2 (≈ 6.53 µM) | 0.5 (≈ 1.63 µM) | 0.5 (≈ 1.63 µM) |  | 0.5 (≈ 1.63 µM) |  |  |  |  | 4 (≈ 13.1 µM) |  | 2 (≈ 6.53 µM) |  | 
